Results taken from the M2OR odorant receptor database.

Tests used:
Conditions in all cases: stereoisomer not certain
[1] = molecular target: T1, OR2L13 (Homo sapiens) (UniProt Q8N349)
T1 sequence (whole entry): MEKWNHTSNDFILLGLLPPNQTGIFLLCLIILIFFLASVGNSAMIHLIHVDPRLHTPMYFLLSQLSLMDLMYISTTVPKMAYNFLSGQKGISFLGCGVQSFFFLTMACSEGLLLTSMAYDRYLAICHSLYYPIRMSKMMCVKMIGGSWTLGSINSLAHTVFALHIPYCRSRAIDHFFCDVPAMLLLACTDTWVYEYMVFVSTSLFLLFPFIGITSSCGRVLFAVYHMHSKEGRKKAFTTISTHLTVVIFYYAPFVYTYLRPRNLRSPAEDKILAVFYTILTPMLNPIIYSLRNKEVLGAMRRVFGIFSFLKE
Procedure, shortened: (§1)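 Transient luciferase assays in mammalian cell lines were common, though methods varied by source. The values come from published papers and their supplementary material, with extra details from the original authors when needed. Responsive refers to a measured signal the original authors judged statistically different from baseline, and non-responsive (inactive) to the remainder.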

[2] = test system: OR2J3
Procedure, shortened: as §1
Target sequence in this assay (as listed by the source): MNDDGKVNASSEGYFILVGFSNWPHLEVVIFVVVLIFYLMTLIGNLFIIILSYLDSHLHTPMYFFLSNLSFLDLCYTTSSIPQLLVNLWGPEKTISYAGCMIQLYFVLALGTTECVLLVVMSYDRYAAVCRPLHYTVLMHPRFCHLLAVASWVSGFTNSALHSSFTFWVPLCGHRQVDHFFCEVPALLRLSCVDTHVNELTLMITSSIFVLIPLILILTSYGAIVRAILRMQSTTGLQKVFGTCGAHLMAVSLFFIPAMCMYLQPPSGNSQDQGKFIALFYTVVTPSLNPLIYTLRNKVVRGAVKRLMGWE

[3] = molecular target: OR2K2 (Homo sapiens) (UniProt Q8NGT1)
Sequence of OR2K2 (Homo sapiens) (Q8NGT1 whole entry): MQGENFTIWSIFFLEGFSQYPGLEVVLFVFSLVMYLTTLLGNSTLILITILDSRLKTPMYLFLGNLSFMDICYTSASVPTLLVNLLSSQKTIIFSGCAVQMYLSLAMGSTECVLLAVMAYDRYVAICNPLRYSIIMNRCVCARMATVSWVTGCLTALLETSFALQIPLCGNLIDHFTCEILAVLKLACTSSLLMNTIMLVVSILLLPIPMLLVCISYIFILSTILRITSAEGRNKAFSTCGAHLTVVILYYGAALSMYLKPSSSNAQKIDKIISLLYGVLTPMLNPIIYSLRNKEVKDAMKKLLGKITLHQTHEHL
Procedure, shortened: as §1

[4] = molecular target: OR2L2 (Homo sapiens) (UniProt Q8NH16)
Sequence of OR2L2 (Homo sapiens) (Q8NH16 whole entry): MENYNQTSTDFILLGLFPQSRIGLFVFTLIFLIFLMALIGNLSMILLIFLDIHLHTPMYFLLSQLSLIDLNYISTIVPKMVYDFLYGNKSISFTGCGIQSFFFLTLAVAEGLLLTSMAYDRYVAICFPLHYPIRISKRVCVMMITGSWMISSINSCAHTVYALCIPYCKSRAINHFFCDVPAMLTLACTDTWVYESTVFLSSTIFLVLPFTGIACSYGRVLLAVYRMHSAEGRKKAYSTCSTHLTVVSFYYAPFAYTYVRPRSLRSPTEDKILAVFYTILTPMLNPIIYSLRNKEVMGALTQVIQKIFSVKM
Procedure, shortened: as §1

[5] = molecular target: OR2L3 (Homo sapiens) (UniProt Q8NG85)
Sequence of OR2L3 (Homo sapiens) (Q8NG85 whole entry): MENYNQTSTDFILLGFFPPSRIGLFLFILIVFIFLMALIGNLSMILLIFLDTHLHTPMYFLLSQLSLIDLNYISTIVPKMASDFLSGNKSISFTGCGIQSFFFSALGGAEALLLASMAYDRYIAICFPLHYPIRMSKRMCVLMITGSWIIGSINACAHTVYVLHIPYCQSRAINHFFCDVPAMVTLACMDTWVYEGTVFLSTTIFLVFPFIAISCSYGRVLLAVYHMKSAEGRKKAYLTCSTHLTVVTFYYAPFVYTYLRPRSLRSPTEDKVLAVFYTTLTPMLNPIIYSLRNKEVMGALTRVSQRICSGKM
Procedure, shortened: as §1

[6] = molecular target: OR2L5 (Homo sapiens) (UniProt Q8NG80)
Sequence of OR2L5 (Homo sapiens) (Q8NG80 whole entry): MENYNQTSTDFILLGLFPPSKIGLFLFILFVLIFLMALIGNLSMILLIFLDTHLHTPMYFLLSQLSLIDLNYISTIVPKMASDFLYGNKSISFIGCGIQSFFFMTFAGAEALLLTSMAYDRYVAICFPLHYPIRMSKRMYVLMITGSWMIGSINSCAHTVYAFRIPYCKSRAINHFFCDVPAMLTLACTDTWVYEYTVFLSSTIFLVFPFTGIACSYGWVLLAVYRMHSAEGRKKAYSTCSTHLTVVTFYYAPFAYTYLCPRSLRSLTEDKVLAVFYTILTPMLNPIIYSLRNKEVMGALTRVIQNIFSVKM
Procedure, shortened: as §1

[7] = molecular target: OR2L8 (Homo sapiens) (UniProt Q8NGY9)
Sequence of OR2L8 (Homo sapiens) (Q8NGY9 whole entry): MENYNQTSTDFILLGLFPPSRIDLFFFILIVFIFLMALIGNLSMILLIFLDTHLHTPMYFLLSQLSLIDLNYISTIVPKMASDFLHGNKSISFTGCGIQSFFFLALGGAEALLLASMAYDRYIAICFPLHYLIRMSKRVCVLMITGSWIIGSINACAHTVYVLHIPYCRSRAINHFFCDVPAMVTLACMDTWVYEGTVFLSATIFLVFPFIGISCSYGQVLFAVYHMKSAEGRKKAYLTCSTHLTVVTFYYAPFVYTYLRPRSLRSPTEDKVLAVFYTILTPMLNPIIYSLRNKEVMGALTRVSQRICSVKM
Procedure, shortened: as §1

[8] = molecular target: OR2M2 (Homo sapiens) (UniProt Q96R28)
Sequence of OR2M2 (Homo sapiens) (Q96R28 whole entry): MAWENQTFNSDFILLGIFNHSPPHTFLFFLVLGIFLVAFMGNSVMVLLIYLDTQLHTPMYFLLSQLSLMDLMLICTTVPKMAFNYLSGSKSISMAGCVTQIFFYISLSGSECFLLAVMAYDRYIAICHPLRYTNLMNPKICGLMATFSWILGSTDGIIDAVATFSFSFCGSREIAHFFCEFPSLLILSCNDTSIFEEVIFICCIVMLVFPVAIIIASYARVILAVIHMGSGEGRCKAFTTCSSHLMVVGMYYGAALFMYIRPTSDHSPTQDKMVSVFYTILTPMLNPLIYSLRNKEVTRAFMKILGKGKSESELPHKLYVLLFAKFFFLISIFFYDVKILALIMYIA
Procedure, shortened: as §1

[9] = test system: OR2J3; remark: listed apart in the source
Procedure, shortened: as §1
Target sequence in this assay (as listed by the source): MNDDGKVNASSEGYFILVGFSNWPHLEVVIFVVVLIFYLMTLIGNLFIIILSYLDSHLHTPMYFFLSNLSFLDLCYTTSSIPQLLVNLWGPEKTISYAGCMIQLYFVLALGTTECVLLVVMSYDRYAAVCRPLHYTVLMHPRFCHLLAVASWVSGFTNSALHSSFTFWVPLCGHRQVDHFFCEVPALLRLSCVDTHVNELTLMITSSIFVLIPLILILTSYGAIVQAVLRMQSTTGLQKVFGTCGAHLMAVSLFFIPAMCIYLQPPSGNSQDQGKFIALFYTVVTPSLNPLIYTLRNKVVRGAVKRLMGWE

[10] = test system: OR2J3; remark: listed apart in the source
Procedure, shortened: as §1
Target sequence in this assay (as listed by the source): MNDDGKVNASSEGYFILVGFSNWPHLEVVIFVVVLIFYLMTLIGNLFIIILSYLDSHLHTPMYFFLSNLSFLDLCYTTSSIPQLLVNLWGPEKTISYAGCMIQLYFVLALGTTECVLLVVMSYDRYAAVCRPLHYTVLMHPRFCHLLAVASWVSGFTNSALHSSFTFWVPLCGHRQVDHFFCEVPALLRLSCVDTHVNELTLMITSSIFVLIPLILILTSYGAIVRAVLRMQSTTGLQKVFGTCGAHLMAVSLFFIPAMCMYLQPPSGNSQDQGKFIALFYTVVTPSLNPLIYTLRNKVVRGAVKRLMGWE

Measured: odorant receptor agonist call;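 note: active if original authors judged signal statistically different from baseline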

Cc1cccc(C)c1
inactive: [1]

C=CCOC(=O)Cc1ccccc1
not listed: [9] | [10]
inactive: all other assays above

O=CC=Cc1ccccc1
active: [9] | [2] | [10]

COc1ccc(C=O)cc1
inactive: [1]

Cc1c([N+](=O)[O-])c(C)c([N+](=O)[O-])c(C(C)(C)C)c1[N+](=O)[O-]
inactive: [3] | [1] | [5] | [6] | [7] | [8]
